Values after ≈ are worked out from the molar mass of the structure shown.
What was measured:
Format in all cases: functional
Pseudomonas fluorescens [1] = experiment: Antibacterial activity against Pseudomonas fluorescens NCIM 2036 measured after 8 hrs; conditions: NCIM 2036, 8 h
Method in brief: (§1)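 Bacteria grown in LB at 37 °C and 180 rpm to OD 1. Compounds added to wells, then 0.1% inoculum of 1 OD culture (620 nm). Growth read as OD at 620 nm after 8 h for gram-negative and after 12 h for gram-positive strains.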

Bacillus subtilis [2] = experiment: Antibacterial activity against Bacillus subtilis NCIM 2079 measured after 12 hrs; conditions: NCIM 2079, 12 h; method in brief: as §1
Escherichia coli [3] = experiment: Antibacterial activity against Escherichia coli NCIM 2688 measured after 8 hrs; conditions: NCIM 2688, 8 h; method in brief: as §1
Staphylococcus aureus [4] = experiment: Antibacterial activity against of Staphylococcus aureus NCIM 2010 measured after 12 hrs; conditions: NCIM 2010, 12 h; method in brief: as §1
Bacillus subtilis [5] = experiment: Growth inhibition of Bacillus subtilis NCIM 2079 at 3 ug/ml measured after 12 hrs relative to control; conditions: NCIM 2079, 12 h, read-out: GI; method in brief: as §1
Staphylococcus aureus [6] = experiment: Growth inhibition of Staphylococcus aureus NCIM 2010 at 10 ug/ml measured after 12 hrs relative to control; conditions: NCIM 2010, 12 h, read-out: GI; method in brief: as §1
[7] = tested on: Mycobacterium tuberculosis; experiment: Growth inhibition of Mycobacterium bovis BCG ATCC 35743 at dormant stage measured after 12 days by nitrate reductase dye based two fold dilution method; conditions: BCG str. ATCC 35743, 288 h
Method in brief: (§2)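 M. bovis BCG was grown in Dubos medium and assayed in Mycobacterium pheli minimal medium (pH 6.6), with compounds from DMSO stocks. Incubation lasted 8 days for active and 12 days for dormant cultures. Viability was read by nitrate reductase at 540 nm against cell-free blanks, with vehicle set as 100% growth. Primary screen was at 30, 10 and 3 µg/ml, in triplicate, mean ± SD. MIC was taken from dose-response curves.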

[8] = tested on: Mycobacterium tuberculosis; experiment: Growth inhibition of Mycobacterium bovis BCG ATCC 35743 at dormant stage at 30 ug/ml measured after 12 days by nitrate reductase dye based two fold dilution method relative to control; conditions: BCG str. ATCC 35743, 288 h, read-out: GI; method in brief: as §2
Pseudomonas fluorescens [9] = experiment: Growth inhibition of Pseudomonas fluorescens NCIM 2036 at 3 ug/ml measured after 8 hrs relative to control; conditions: NCIM 2036, 8 h, read-out: GI; method in brief: as §1
Escherichia coli [10] = experiment: Growth inhibition of Escherichia coli NCIM 2688 at 3 ug/ml measured after 8 hrs relative to control; conditions: NCIM 2688, 8 h, read-out: GI; method in brief: as §1
Escherichia coli [11] = experiment: Growth inhibition of Escherichia coli NCIM 2688 at 30 ug/ml measured after 8 hrs relative to control; conditions: NCIM 2688, 8 h, read-out: GI; method in brief: as §1
Pseudomonas fluorescens [12] = experiment: Growth inhibition of Pseudomonas fluorescens NCIM 2036 at 10 ug/ml measured after 8 hrs relative to control; conditions: NCIM 2036, 8 h, read-out: GI; method in brief: as §1
Staphylococcus aureus [13] = experiment: Growth inhibition of Staphylococcus aureus NCIM 2010 at 3 ug/ml measured after 12 hrs relative to control; conditions: NCIM 2010, 12 h, read-out: GI; method in brief: as §1
[14] = tested on: Mycobacterium tuberculosis; experiment: Growth inhibition of Mycobacterium bovis BCG ATCC 35743 at active stage measured after 8 days by nitrate reductase dye based two fold dilution method; conditions: BCG str. ATCC 35743, 192 h; method in brief: as §2
Bacillus subtilis [15] = experiment: Growth inhibition of Bacillus subtilis NCIM 2079 at 10 ug/ml measured after 12 hrs relative to control; conditions: NCIM 2079, 12 h, read-out: GI; method in brief: as §1
Aspergillus flavus = experiment: Antifungal activity against Aspergillus flavus NCIM 539 by standard agar method
Method in brief: (§3)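 MICs determined by standard agar method; DMSO as solvent control.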

[16] = tested on: Mycobacterium tuberculosis; experiment: Growth inhibition of Mycobacterium bovis BCG ATCC 35743 at dormant stage at 10 ug/ml measured after 12 days by nitrate reductase dye based two fold dilution method relative to control; conditions: BCG str. ATCC 35743, 288 h, read-out: GI; method in brief: as §2
[17] = tested on: Mycobacterium tuberculosis; experiment: Growth inhibition of Mycobacterium bovis BCG ATCC 35743 at dormant stage at 3 ug/ml measured after 12 days by nitrate reductase dye based two fold dilution method relative to control; conditions: BCG str. ATCC 35743, 288 h, read-out: GI; method in brief: as §2
[18] = Antifungal activity against Cryptococcus neoformans NCIM 576 by standard agar method; method in brief: as §3
Aspergillus niger = experiment: Antifungal activity against Aspergillus niger NCIM 1196 by standard agar method; method in brief: as §3
Candida albicans = experiment: Antifungal activity against Candida albicans NCIM 3471 by standard agar method; method in brief: as §3
Bacillus subtilis [19] = experiment: Growth inhibition of Bacillus subtilis NCIM 2079 at 30 ug/ml measured after 12 hrs relative to control; conditions: NCIM 2079, 12 h, read-out: GI; method in brief: as §1
Pseudomonas fluorescens [20] = experiment: Growth inhibition of Pseudomonas fluorescens NCIM 2036 at 30 ug/ml measured after 8 hrs relative to control; conditions: NCIM 2036, 8 h, read-out: GI; method in brief: as §1
[21] = tested on: Mycobacterium tuberculosis; experiment: Growth inhibition of Mycobacterium tuberculosis H37Ra ATCC 25177 at active stage measured after 8 days by XTT dye based two fold dilution method; conditions: H37Ra ATCC 25177, 192 h
Method in brief: (§4)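 MTB H37Ra was grown in Dubos medium, then exposed in Mycobacterium pheli minimal medium (pH 6.6) to compounds dissolved in DMSO. The assay ended on day 8 (active) or day 12 (dormant). Viable cells were measured by XTT reduction menadione assay at 470 nm, blank-corrected, relative to vehicle control. Triplicates were expressed as mean ± SD. MIC came from dose-response curves.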

Escherichia coli [22] = experiment: Growth inhibition of Escherichia coli NCIM 2688 at 10 ug/ml measured after 8 hrs relative to control; conditions: NCIM 2688, 8 h, read-out: GI; method in brief: as §1
[23] = tested on: Mycobacterium tuberculosis; experiment: Growth inhibition of Mycobacterium tuberculosis H37Ra ATCC 25177 at dormant stage measured after 12 days by XTT dye based two fold dilution method; conditions: H37Ra ATCC 25177, 288 h; method in brief: as §4
Staphylococcus aureus [24] = experiment: Growth inhibition of Staphylococcus aureus NCIM 2010 at 30 ug/ml measured after 12 hrs relative to control; conditions: NCIM 2010, 12 h, read-out: GI; method in brief: as §1
[25] = Antifungal activity against Fusarium oxysporum NCIM 1332 by standard agar method; method in brief: as §3

## NC[C@H]1O[C@H](O[C@H]2[C@H](O)[C@@H](O[C@H]3O[C@H](CO)[C@@H](O)[C@H](N)[C@H]3O)[C@H](N)C[C@@H]2N)[C@H](O)[C@@H](O)[C@@H]1O [KANAMYCIN]
Pseudomonas fluorescens [1]
  MIC: 0.012 µg/mL (≈ 0.0248 µM)
Bacillus subtilis [2]
  MIC: 0.25 µg/mL (≈ 0.516 µM)
Escherichia coli [3]
  MIC: 0.67 µg/mL (≈ 1.38 µM)
Staphylococcus aureus [4]
  MIC: 16 µg/mL (≈ 33 µM)

## COc1ccc2cc(/C=C3\SC(=S)N(CCC(=O)O)C3=O)c(Cl)nc2c1
Bacillus subtilis [5]
  inhibition of growth at 3 µg/mL: -3.95%
Staphylococcus aureus [6]
  inhibition of growth at 10 µg/mL: -12.1%
[7]
  IC50: > 30 µg/mL
  IC90: > 30 µg/mL
Pseudomonas fluorescens [1]
  MIC: > 30 µg/mL
[8]
  inhibition of growth at 30 µg/mL: 11.3%
Bacillus subtilis [2]
  MIC: > 30 µg/mL
Pseudomonas fluorescens [9]
  inhibition of growth at 3 µg/mL: -62.2%
Escherichia coli [10]
  inhibition of growth at 3 µg/mL: 2.29%
Escherichia coli [11]
  inhibition of growth at 30 µg/mL: 6.84%
Pseudomonas fluorescens [12]
  inhibition of growth at 10 µg/mL: -3.31%
Staphylococcus aureus [13]
  inhibition of growth at 3 µg/mL: -13%
[14]
  IC50: > 30 µg/mL
  IC90: > 30 µg/mL
Bacillus subtilis [15]
  inhibition of growth at 10 µg/mL: -0.582%
Aspergillus flavus
  MIC: 100 µg/mL (≈ 245 µM)
[16]
  inhibition of growth at 10 µg/mL: 16.9%
Escherichia coli [3]
  MIC: > 30 µg/mL
[17]
  inhibition of growth at 3 µg/mL: 14.1%
[18]
  MIC: 150 µg/mL (≈ 367 µM)
Aspergillus niger
  MIC: 200 µg/mL (≈ 489 µM)
Candida albicans
  MIC: 150 µg/mL (≈ 367 µM)
Bacillus subtilis [19]
  inhibition of growth at 30 µg/mL: 0.458%
Pseudomonas fluorescens [20]
  inhibition of growth at 30 µg/mL: -33.9%
Staphylococcus aureus [4]
  MIC: > 30 µg/mL
[21]
  IC50: > 30 µg/mL
  IC90: > 30 µg/mL
Escherichia coli [22]
  inhibition of growth at 10 µg/mL: 13.7%
[23]
  IC50: > 30 µg/mL
  IC90: > 30 µg/mL
Staphylococcus aureus [24]
  inhibition of growth at 30 µg/mL: -17.3%

## CCOc1ccc2nc(Cl)c(/C=C3\SC(=S)N(CC(=O)O)C3=O)cc2c1
Bacillus subtilis [5]
  inhibition of growth at 3 µg/mL: -12.7%
Staphylococcus aureus [6]
  inhibition of growth at 10 µg/mL: -13.4%
[7]
  IC50: > 30 µg/mL
  IC90: > 30 µg/mL
Pseudomonas fluorescens [1]
  MIC: > 30 µg/mL
[8]
  inhibition of growth at 30 µg/mL: 9.17%
[25]
  MIC: 150 µg/mL (≈ 367 µM)
Bacillus subtilis [2]
  MIC: > 30 µg/mL
Pseudomonas fluorescens [9]
  inhibition of growth at 3 µg/mL: -5.49%
Escherichia coli [10]
  inhibition of growth at 3 µg/mL: 5.91%
Escherichia coli [11]
  inhibition of growth at 30 µg/mL: 71.9%
Pseudomonas fluorescens [12]
  inhibition of growth at 10 µg/mL: 24.4%
Staphylococcus aureus [13]
  inhibition of growth at 3 µg/mL: 2.94%
[14]
  IC50: > 30 µg/mL
  IC90: > 30 µg/mL
Bacillus subtilis [15]
  inhibition of growth at 10 µg/mL: -0.253%
Aspergillus flavus
  MIC: 100 µg/mL (≈ 245 µM)
[16]
  inhibition of growth at 10 µg/mL: 24.8%
Escherichia coli [3]
  MIC: > 30 µg/mL
[17]
  inhibition of growth at 3 µg/mL: 26.3%
Aspergillus niger
  MIC: 125 µg/mL (≈ 306 µM)
Bacillus subtilis [19]
  inhibition of growth at 30 µg/mL: -2.41%
Pseudomonas fluorescens [20]
  inhibition of growth at 30 µg/mL: 4.87%
Staphylococcus aureus [4]
  MIC: > 30 µg/mL
[21]
  IC50: > 30 µg/mL
  IC90: > 30 µg/mL
Escherichia coli [22]
  inhibition of growth at 10 µg/mL: 18.5%
[23]
  IC50: > 30 µg/mL
  IC90: > 30 µg/mL
Staphylococcus aureus [24]
  inhibition of growth at 30 µg/mL: -9.57%

## COc1ccc2nc(Cl)c(/C=C3\SC(=S)N(CC(=O)O)C3=O)cc2c1
Bacillus subtilis [5]
  inhibition of growth at 3 µg/mL: -37%
Staphylococcus aureus [6]
  inhibition of growth at 10 µg/mL: -25.4%
[7]
  IC50: > 30 µg/mL
  IC90: > 30 µg/mL
Pseudomonas fluorescens [1]
  MIC: > 30 µg/mL
[8]
  inhibition of growth at 30 µg/mL: 32%
[25]
  MIC: 125 µg/mL (≈ 317 µM)
Bacillus subtilis [2]
  MIC: > 30 µg/mL
Pseudomonas fluorescens [9]
  inhibition of growth at 3 µg/mL: -4.12%
Escherichia coli [10]
  inhibition of growth at 3 µg/mL: -23.7%
Escherichia coli [11]
  inhibition of growth at 30 µg/mL: -50.9%
Pseudomonas fluorescens [12]
  inhibition of growth at 10 µg/mL: 0.664%
Staphylococcus aureus [13]
  inhibition of growth at 3 µg/mL: -29.3%
[14]
  IC50: > 30 µg/mL
  IC90: > 30 µg/mL
Bacillus subtilis [15]
  inhibition of growth at 10 µg/mL: -37.3%
Aspergillus flavus
  MIC: 200 µg/mL (≈ 507 µM)
[16]
  inhibition of growth at 10 µg/mL: 27.3%
Escherichia coli [3]
  MIC: > 30 µg/mL
[17]
  inhibition of growth at 3 µg/mL: 6.02%
[18]
  MIC: 150 µg/mL (≈ 380 µM)
Candida albicans
  MIC: 150 µg/mL (≈ 380 µM)
Bacillus subtilis [19]
  inhibition of growth at 30 µg/mL: -33.3%
Pseudomonas fluorescens [20]
  inhibition of growth at 30 µg/mL: -6.43%
Staphylococcus aureus [4]
  MIC: > 30 µg/mL
[21]
  IC50: > 30 µg/mL
  IC90: > 30 µg/mL
Escherichia coli [22]
  inhibition of growth at 10 µg/mL: -19.5%
[23]
  IC50: > 30 µg/mL
  IC90: > 30 µg/mL
Staphylococcus aureus [24]
  inhibition of growth at 30 µg/mL: -35.7%

## CC1(C)S[C@@H]2[C@H](NC(=O)[C@H](N)c3ccccc3)C(=O)N2[C@H]1C(=O)O [AMPICILLIN]
Pseudomonas fluorescens [1]
  MIC: 2.83 µg/mL (≈ 8.1 µM)
Bacillus subtilis [2]
  MIC: 5.89 µg/mL (≈ 16.9 µM)
Escherichia coli [3]
  MIC: 0.41 µg/mL (≈ 1.17 µM)
Staphylococcus aureus [4]
  MIC: 0.12 µg/mL (≈ 0.343 µM)
